ChEMBL document CHEMBL4385626, “SAR optimization studies on modified salicylamides as a potential treatment for acute myeloid leukemia through inhibition of the CREB pathway” (Bioorg Med Chem Lett, 2019)
The source made the active and inactive calls. No cut-off for these calls is given here.

Assays:
[1] = Inhibition of KIX-RLucC fused CBP (unknown origin) binding to KID-RLucN fused CREB (unknown origin) transfected in human HEK293 cells preincubated with compound 30 mins before forskolin addition and measured after 90 mins in presence of coelenterazine by split Renilla luciferase complementation assay
NALM-6 = experiment: Cytotoxicity against human NALM6 cells incubated for 3 days by CellTiter-Glo luminescent assay; format: functional, cell-based; details: NALM-6, 72 h
Method in brief: (§1)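 CellTiter-Glo viability read-out on leukemia cell lines. IC50 reported as the average of triplicates.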

Homo sapiens [2] = species: Homo sapiens; experiment: Inhibition of CBP KIX domain (unknown origin) binding to BODIPY-labeled phosphorylated CREB KID domain (unknown origin) interaction pre-incubated for 30 mins by fluorescence polarization assay
Method in brief: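 Fluorescence polarization with BODIPY-labeled phosphorylated CREB KID domain and the CBP KIX domain. Polarization reports the degree of KIX-KID binding.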

Jurkat = experiment: Cytotoxicity against human Jurkat cells incubated for 3 days by CellTiter-Glo luminescent assay; format: functional, cell-based; details: 72 h
Method in brief: as §1

[3] = Metabolic stability in mouse liver microsomes assessed as half life in presence of NADPH by LC-MS/MS analysis; format: ADME, Microsome
KG-1 = experiment: Cytotoxicity against human KG1 cells incubated for 3 days by CellTiter-Glo luminescent assay; format: functional, cell-based; details: KG-1, 72 h
Method in brief: as §1

HL-60 [4] = experiment: Cytotoxicity against human HL60 cells incubated for 3 days by CellTiter-Glo luminescent assay; format: functional, cell-based; details: HL-60, 72 h
Method in brief: as §1

[5] = Metabolic stability in human liver microsomes assessed as half life in presence of NADPH by LC-MS/MS analysis; format: ADME, Microsome
Bone marrow cell = experiment: Cytotoxicity against human bone marrow cells incubated for 3 days by CellTiter-Glo luminescent assay; format: cell-based; details: 72 h
[6] = MRT (0 to infinity) in NSG mouse at 2 mg/kg, iv measured after 7 to 150 mins by LC/MS/MS analysis; format: ADME, organism-based; details: in vivo
Method in brief: (§2)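 Single IV dose of 2 mg/kg to NSG mice (NOD.Cg-Prkdc scid Il2rg tm1Wjl/SzJ), vehicle DMSO/Kolliphor EL/water (3/5/82). Compound levels measured in plasma at various times after injection. PK parameters derived from the plasma time-concentration profiles.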

Homo sapiens [7] = species: Homo sapiens; experiment: Inhibition of CREB in human HL60 cells assessed as downregulation of RFC3 gene expression at 1 uM incubated for 1 day by RT-qPCR analysis; format: cell-based
Method in brief: (§3)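 HL60 cells given 1 μM compound for 1 d. RFC3 and POLD2 mRNA measured by RT-qPCR and normalized to 7SL lncRNA. Results given as mean of three independent experiments ± SEM.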

Homo sapiens [8] = species: Homo sapiens; experiment: Inhibition of CREB in human HL60 cells assessed as downregulation of POLD2 gene expression at 1 uM incubated for 1 day by RT-qPCR analysis; format: cell-based
Method in brief: as §3

HL-60 [9] = experiment: Induction of apoptosis in human HL60 cells assessed as early apoptotic cells at 1 uM incubated for 1 day by AnnexinV/DAPI double staining based flow cytometric analysis (reference value: 3.2 +/- 0.1%); format: functional
[10] = Elimination half life in NSG mouse at 2 mg/kg, iv measured after 7 to 150 mins by LC/MS/MS analysis; format: ADME, organism-based; details: in vivo, read-out: beta t1/2 (converted)
Method in brief: as §2

HL-60 [11] = experiment: Induction of apoptosis in human HL60 cells assessed as PARP cleavage level at 1 uM incubated for 1 day by DAPI staining based flow cytometric analysis (reference value: 1.2 +/- 0.1%); format: functional
[12] = AUC (0 to infinity) in NSG mouse at 2 mg/kg, iv measured after 7 to 150 mins by LC/MS/MS analysis; format: ADME, organism-based; set-up: dose 2 mg/kg, time infinity, route intravenous; details: in vivo
Method in brief: as §2

[13] = Clearance in NSG mouse at 2 mg/kg, iv measured after 7 to 150 mins by LC/MS/MS analysis; format: ADME, organism-based; details: in vivo
Method in brief: as §2

HL-60 [14] = experiment: Induction of cell cycle arrest in human HL60 cells assessed as S phase at 1 uM incubated for 1 day by DAPI staining based flow cytometric analysis (reference value: 27.5 +/- 0.57%); format: functional
[15] = AUC (0 to t) in NSG mouse at 2 mg/kg, iv measured after 7 to 150 mins by LC/MS/MS analysis; format: ADME, organism-based; details: in vivo
Method in brief: as §2

[16] = Volume of distribution at steady state in NSG mouse at 2 mg/kg, iv measured after 7 to 150 mins by LC/MS/MS analysis; format: ADME, organism-based; details: in vivo
Method in brief: as §2

[17] = Plasma concentration in NSG mouse at 2 mg/kg, iv measured after 7 to 150 mins by LC/MS/MS analysis; format: ADME, organism-based; details: in vivo
Method in brief: as §2

HL-60 [18] = experiment: Induction of cell cycle arrest in human HL60 cells assessed as G2 phase at 1 uM incubated for 1 day by DAPI staining based flow cytometric analysis (reference value: 21.4 +/- 0.42%); format: functional
HL-60 [19] = experiment: Induction of apoptosis in human HL60 cells assessed as late apoptotic cells at 1 uM incubated for 1 day by AnnexinV/DAPI double staining based flow cytometric analysis (reference value: 1.2 +/- 0.03%); format: functional
HL-60 [20] = experiment: Induction of cell cycle arrest in human HL60 cells assessed as accumulation at G1 phase at 1 uM incubated for 1 day by DAPI staining based flow cytometric analysis (reference value: 48.37 +/- 0.15%); format: functional
[21] = Apparent volume of distribution in NSG mouse at 2 mg/kg, iv measured after 7 to 150 mins by LC/MS/MS analysis; format: ADME, organism-based; details: in vivo
Method in brief: as §2

HL-60 [22] = experiment: Induction of cell cycle arrest in human HL60 cells assessed as M phase at 1 uM incubated for 1 day by DAPI staining based flow cytometric analysis (reference value: 2.64 +/- 0.06%); format: functional
HL-60 [23] = experiment: Induction of cell cycle arrest in human HL60 cells assessed as cyclin B expression in G2 phase by measuring as fluorescence intensity level at 1 uM incubated for 1 day by flow cytometric analysis (reference value: 1196.33 +/- 40.48); format: functional

Row | SMILES | IC50 [1] [nM] | IC50 (NALM-6) [nM] | IC50 (Jurkat) [nM] | half-life [3] [min] | IC50 (KG-1) [nM] | IC50 (HL-60 [4]) [nM] | half-life [5] [min] | other results
1 | O=C(Nc1cc(C(F)(F)F)cc(C(F)(F)F)c1)c1ccc(Cl)cc1O | 2530 | 850 | 570 | 31.8 | 620 | 200 | 159 | inhibition (Homo sapiens [2]): Active
2 | N#Cc1ccc(NC(=O)c2cc3ccccc3cc2O)cc1 | 4030 | – | – | 5.5 | – | 1580 | 44.9 | IC50 (Bone marrow cell): > 10000 nM
3 | O=C(Nc1ccc([N+](=O)[O-])cc1Cl)c1cc(F)ccc1O | 1520 | 910 | 530 | – | 490 | 280 | – | –
4 | N#Cc1ccc(NC(=O)c2cc(Cl)ccc2O)cc1 | 3990 | – | – | – | 1860 | 700 | – | –
5 | O=C(Nc1cc(C(F)(F)F)cc(C(F)(F)F)c1)c1cc(Br)c(-c2ccccc2)cc1O | 1550 | 840 | 680 | 159 | 300 | 430 | 159 | MRT inf [6]: 61 min; inhibition (Homo sapiens [7]): Active; inhibition (Homo sapiens [8]): Active; Activity (HL-60 [9]): 8.8%; inhibition (Homo sapiens [2]): Active; half-life [10]: 123 min; Activity (HL-60 [11]): 58.1%; AUC(0-inf) [12]: 2330 ng·h/mL; CL [13]: 0.00086 mg/ng/mL/h; Activity (HL-60 [14]): 14.27%; IC50 (Bone marrow cell): > 10000 nM; AUC(0-t) [15]: 2250 ng·h/mL; Vdss [16]: 0.00087 mg/ng/mL; Cp [17]: 19 ng/mL; Activity (HL-60 [18]): 14.37%; Activity (HL-60 [19]): 30.9%; Activity (HL-60 [20]): 69.77%; Vz [21]: 0.003 mg/ng/mL; Activity (HL-60 [22]): 1.23%
6 | O=C(Nc1ccc([N+](=O)[O-])cc1Cl)c1cc(Cl)ccc1O [NICLOSAMIDE] | 1530 | 620 | 400 | 6.6 | 360 | 300 | 21 | MRT inf [6]: 24.2 min; half-life [10]: 33.6 min; AUC(0-inf) [12]: 536 ng·h/mL; IC50 (Bone marrow cell): > 10000 nM; AUC(0-t) [15]: 536 ng·h/mL; Vdss [16]: 0.0015 mg/ng/mL; Cp [17]: 0.12 ng/mL; Vz [21]: 0.0025 mg/ng/mL
7 | COc1cccc(O)c1C(=O)Nc1ccc(C#N)cc1 | > 7000 | – | – | – | > 10000 | > 10000 | – | –
8 | O=C(Nc1cc(C(F)(F)F)cc(C(F)(F)F)c1)c1cc(Br)ccc1O | 1240 | 590 | 350 | 29.1 | 300 | 290 | 52 | inhibition (Homo sapiens [2]): Active; IC50 (Bone marrow cell): > 10000 nM
9 | N#Cc1ccc(NC(=O)c2ccc3cccnc3c2O)cc1 | – | 130 | 180 | 157 | 2320 | 370 | 124 | MRT inf [6]: 27.5 min; inhibition (Homo sapiens [7]): inactive; inhibition (Homo sapiens [8]): inactive; Activity (HL-60 [9]): 6.3%; half-life [10]: 83.4 min; Activity (HL-60 [11]): 17.3%; AUC(0-inf) [12]: 4090 ng·h/mL; CL [13]: 0.00049 mg/ng/mL/h; FI (HL-60 [23]): 875.33; Activity (HL-60 [14]): 33.7%; IC50 (Bone marrow cell): 3070 nM; AUC(0-t) [15]: 4070 ng·h/mL; Vdss [16]: 0.00022 mg/ng/mL; Activity (HL-60 [19]): 3%; Vz [21]: 0.00098 mg/ng/mL
10 | O=C(Nc1ccc([N+](=O)[O-])cc1)c1cc(F)ccc1O | – | 2080 | 940 | – | 1100 | 520 | – | –
11 | O=C(Nc1ccc(C(F)(F)F)cc1)c1ccc2cccnc2c1O | – | 380 | 550 | – | 3510 | 680 | – | –
12 | N#Cc1ccc(NC(=O)c2ccc(Br)cc2O)c(Cl)c1 | – | 1860 | 750 | – | 790 | 730 | – | –
13 | N#Cc1ccc(NC(=O)c2ccc3cccnc3c2O)c(F)c1 | – | 370 | 420 | – | 3260 | 730 | – | –
14 | O=C(Nc1ccc(C(F)(F)F)cc1)c1cc(Br)ccc1O | – | 1090 | 620 | – | 610 | 580 | – | –
15 | O=C(Nc1cc(C(F)(F)F)cc(C(F)(F)F)c1)c1cc(Br)c(F)cc1O | – | 950 | 700 | – | 510 | 250 | – | –
16 | N#Cc1ccc(NC(=O)c2cc(Br)ccc2O)cc1 | 3030 | – | – | – | 1290 | 620 | – | –
17 | COc1ccc(O)c(C(=O)Nc2ccc(C#N)cc2)c1 | > 7000 | – | – | – | > 10000 | > 10000 | – | –
18 | N#Cc1ccc(NC(=O)c2ccc3ccccc3c2)cc1 | > 7000 | – | – | – | > 10000 | > 10000 | – | –
19 | O=C(Nc1ccc(C(F)(F)F)cc1)c1ccc(F)cc1O | – | 1530 | 800 | – | 740 | 680 | – | –
20 | N#Cc1ccc(C(=O)Nc2cc3ccccc3cc2O)cc1 | > 7000 | – | – | – | > 10000 | > 10000 | – | –
